From PMC3046310 (Bioconjugate chemistry, 2010)
“Also recorded” adds a separate entry of the source.

How the values were obtained:
B16F10 murine melanoma = assay: Biodistribution in C57BL/6 mice bearing B16F10 tumors; format: in vivo
Method in brief: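 Male C57BL/6 mice, 5–6 weeks old, were given 1 × 10^6 B16F10 cells in the right flank. At tumor diameter ~8 mm, 110–130 μCi (4.07–4.81 MBq) 18F tracer in PBS (0.01 M, pH 7.4) was injected i.v. into the tail vein. Mice (n=3) were killed by CO2 at 1, 2 and 4 h p.i. Tumor, blood and organs were weighed and γ-counted, giving %ID/g. Groups were compared by unpaired Student's t-test.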

B16F10 tumors = assay: Small-animal PET imaging of mice bearing B16F10 tumors; format: in vivo, murine; conditions: for PET tumor delineation / image quality: B16F10 tumors, 1 and 2 h p.i.
Method in brief: (§1)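 Mice bearing B16F10 or A375M tumors received 110–130 μCi (4.07–4.81 MBq) 18F tracer via the tail vein. At 1 and 2 h p.i., mice under 2% isoflurane were placed prone for 5-min static small-animal PET scans, reconstructed by 2D OSEM without attenuation correction. ROIs drawn on decay-corrected coronal images were converted to %ID/g using a calibration constant, assuming 1 g/mL tissue density.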

A375M melanoma = assay: Small-animal PET imaging of mice bearing A375M tumors; format: in vivo, human
Method in brief: as §1

A375M human melanoma = assay: Biodistribution in Foxn1 nude mice bearing A375M tumors; format: in vivo
MC1R [1] = molecular target: T1, MC1R (Mus musculus, UniProt Q01727); assay: In vitro cell binding assay; design: species or system murine; conditions: B16F10 cells
Method in brief: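 B16F10 cells were grown in high-glucose DMEM with 10% FBS and penicillin/streptomycin at 37 °C and 5% CO2. Cells (0.5 × 10^6) were resuspended in DMEM with 25 mM HEPES, 0.2% BSA and 0.3 mM 1,10-phenanthroline. They were incubated for 90 min at 37 °C with test compound (10^−12–10^−6 M) and ~40,000 cpm 125I-(Tyr2)-NDP. Cells were washed three times with ice-cold PBS and counted. IC50 was taken as the competitor concentration giving 50% inhibition of radioligand binding.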

MC1R [2] = molecular target: T1, MC1R; conditions: previous studies; ref [19]; cited from earlier work
[3] = C57BL/6 mice, B16F10, 2 h p.i., i.v. 110-130 μCi, mean ± SD, n = 3
[4] = Foxn1 nude mice, A375M, 2 h p.i., i.v. 110-130 μCi, mean ± SD, n = 3

T1 sequence (Q01727 whole entry): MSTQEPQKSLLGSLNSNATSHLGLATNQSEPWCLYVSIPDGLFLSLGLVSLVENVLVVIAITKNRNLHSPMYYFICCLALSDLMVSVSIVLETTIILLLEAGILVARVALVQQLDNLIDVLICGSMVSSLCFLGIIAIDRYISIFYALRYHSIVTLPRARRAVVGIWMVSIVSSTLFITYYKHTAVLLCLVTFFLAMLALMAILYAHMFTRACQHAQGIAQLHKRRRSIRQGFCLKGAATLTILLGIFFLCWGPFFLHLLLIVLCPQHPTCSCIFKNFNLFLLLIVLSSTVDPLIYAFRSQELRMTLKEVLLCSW

Compound: CC(=O)N[C@H](CCCCNC(=O)C(C)F)C(=O)N[C@@H](CS)C(=O)N[C@@H](CS)C(=O)N[C@@H](CCC(=O)O)C(=O)N[C@@H](Cc1c[nH]cn1)C(=O)N[C@H](Cc1ccccc1)C(=O)N[C@@H](CCCNC(=N)N)C(=O)N[C@@H](Cc1c[nH]c2ccccc12)C(=O)N[C@@H](CS)C(=O)N[C@@H](CCCNC(=N)N)C(=O)N1CCC[C@H]1C(=O)N[C@H](C(N)=O)C(C)C (some centres unmarked) [^18F-FP-RMSH-1]
- Muscle uptake (B16F10 murine melanoma; B16F10 model): low uptake in muscle
- blood clearance (B16F10 murine melanoma; B16F10 model): rapid blood clearance
- lung and liver uptake compared with ^18F-FB-RMSH-1 (B16F10 murine melanoma; B16F10 model): much lower uptake in lung and liver
- tumor-to-blood and tumor-to-muscle ratios compared with ^18F-FB-RMSH-1 (B16F10 murine melanoma; B16F10 model): Much higher tumor-to-blood and tumor-to-muscle ratios
- kidney uptake compared with ^18F-FB-RMSH-1 (B16F10 murine melanoma; B16F10 tumor bearing mice, P < 0.05): lower kidney uptake
- Tumor / Muscle uptake ratio (B16F10 murine melanoma; [3]): 9.36 ± 3.98
- PET liver and kidney uptake (B16F10 tumors; B16F10, 1 and 2 h p.i.): moderate to high uptake in liver and kidney
- PET tumor delineation / image quality (B16F10 tumors): Improved quality of PET images; also recorded: clearly delineated over the background at 1 and 2 h p.i
- PET tumor uptake and tumor-to-background ratio, A375M (A375M melanoma; 1 and 2 h, compared with B16F10 tumor bearing mice): much lower tumor uptake and poor tumor-to-background ratio
- PET kidney activity accumulation, A375M (A375M melanoma; 1 and 2 h p.i.): high activity accumulation in kidneys
- PET visibility of A375M tumor (A375M melanoma; 1 and 2 h p.i.): barely discernable; also recorded: barely noticeable
- A375M tumor uptake compared with B16F10 tumors (A375M human melanoma; 2 h p.i., P < 0.01): significantly lower than in B16F10 tumors
- Heart uptake (A375M human melanoma; [4]): 0.41 ± 0.19 %ID/g
- Intestine uptake (A375M human melanoma; [4]): 0.40 ± 0.19 %ID/g
- Liver uptake (A375M human melanoma; [4]): 0.69 ± 0.21 %ID/g
- Pancreas uptake (A375M human melanoma; [4]): 0.78 ± 0.49 %ID/g

Compound: CC(=O)N[C@H](CCCCNC(=O)C(C)F)C(=O)N[C@@H](CS)C(=O)N[C@@H](CS)C(=O)N[C@@H](CCC(=O)O)C(=O)N[C@@H](Cc1c[nH]cn1)C(=O)N[C@H](Cc1ccccc1)C(=O)N[C@@H](CCCNC(=N)N)C(=O)N[C@@H](Cc1c[nH]c2ccccc12)C(=O)N[C@@H](CS)C(=O)N[C@@H](CCCNC(=N)N)C(=O)N1CCC[C@H]1C(=O)N[C@H](C(N)=O)C(C)C (some centres unmarked) [^18F-FP-RMSH-2]
- liver and lung uptake compared with ^18F-FB-RMSH-2, B16F10 (B16F10 murine melanoma; "in both models" (P < 0.05), B16F10 model): lower
- Blood uptake (B16F10 murine melanoma; [3]): 0.31 ± 0.11 %ID/g
- Bone uptake (B16F10 murine melanoma; [3]): 0.52 ± 0.08 %ID/g
- Brain uptake (B16F10 murine melanoma; [3]): 0.04 ± 0.01 %ID/g
- Heart uptake (B16F10 murine melanoma; [3]): 0.21 ± 0.06 %ID/g
- Intestine uptake (B16F10 murine melanoma; [3]): 0.91 ± 0.33 %ID/g
- Lung uptake (B16F10 murine melanoma; [3]): 0.64 ± 0.15 %ID/g
- Muscle uptake (B16F10 murine melanoma; [3]): 0.20 ± 0.05 %ID/g
- Pancreas uptake (B16F10 murine melanoma; [3]): 0.10 ± 0.03 %ID/g
- Spleen uptake (B16F10 murine melanoma; [3]): 0.53 ± 0.03 %ID/g
- Stomach uptake (B16F10 murine melanoma; [3]): 0.42 ± 0.14 %ID/g
- Tumor / Blood uptake ratio (B16F10 murine melanoma; [3]): 2.74 ± 0.80
- Tumor / Muscle uptake ratio (B16F10 murine melanoma; [3]): 3.98 ± 1.09
- liver uptake compared with ^18F-FP-RMSH-1 (B16F10 murine melanoma; biodistribution, 2 h): higher uptake in liver
- PET tumor uptake compared with ^18F-FP-RMSH-1 (B16F10 tumors; B16F10, 1 and 2 h, ROI quantification, P < 0.01): much lower tumor uptake
- PET liver and kidney uptake (B16F10 tumors; B16F10, 1 and 2 h p.i.): moderate to high uptake in liver and kidney
- PET kidney uptake compared with ^18F-FP-RMSH-1 (B16F10 tumors; B16F10, 1 and 2 h p.i., ROI quantification, n = 3, P < 0.01): much higher uptake in kidney
- PET tumor delineation / image quality (B16F10 tumors): much less prominent tumor uptake
- liver and lung uptake compared with ^18F-FB-RMSH-2, A375M (A375M human melanoma; "in both models" (P < 0.05), A375M model): lower
- liver and kidney uptake compared with ^18F-FP-RMSH-1, A375M (A375M human melanoma; A375M model, P < 0.05): higher uptake in liver and kidney
- Blood uptake (A375M human melanoma; [4]): 0.20 ± 0.09 %ID/g
- Bone uptake (A375M human melanoma; [4]): 0.25 ± 0.12 %ID/g
- Brain uptake (A375M human melanoma; [4]): 0.04 ± 0.01 %ID/g
- Heart uptake (A375M human melanoma; [4]): 0.18 ± 0.07 %ID/g
- Intestine uptake (A375M human melanoma; [4]): 0.17 ± 0.00 %ID/g
- Liver uptake (A375M human melanoma; [4]): 1.66 ± 0.08 %ID/g
- Lung uptake (A375M human melanoma; [4]): 0.47 ± 0.21 %ID/g
- Muscle uptake (A375M human melanoma; [4]): 0.10 ± 0.02 %ID/g
- Pancreas uptake (A375M human melanoma; [4]): 0.09 ± 0.01 %ID/g
- Spleen uptake (A375M human melanoma; [4]): 0.27 ± 0.03 %ID/g
- Stomach uptake (A375M human melanoma; [4]): 0.52 ± 0.50 %ID/g
- Tumor / Blood uptake ratio (A375M human melanoma; [4]): 2.90 ± 0.04
- Tumor / Muscle uptake ratio (A375M human melanoma; [4]): 6.40 ± 2.66

Compound: CC(=O)N[C@H](CCCCNC(=O)C(C)F)C(=O)N[C@@H](CS)C(=O)N[C@@H](CS)C(=O)N[C@@H](CCC(=O)O)C(=O)N[C@@H](Cc1c[nH]cn1)C(=O)N[C@H](Cc1ccccc1)C(=O)N[C@@H](CCCNC(=N)N)C(=O)N[C@@H](Cc1c[nH]c2ccccc12)C(=O)N[C@@H](CS)C(=O)N[C@@H](CCCNC(=N)N)C(=O)N1CCC[C@H]1C(=O)N[C@H](C(N)=O)C(C)C (some centres unmarked) [^19F-FP-RMSH-1]
- receptor binding affinity (MC1R [1]): within low nM range

Compound: CC(=O)N[C@H](CCCCNC(=O)C(C)F)C(=O)N[C@@H](CS)C(=O)N[C@@H](CS)C(=O)N[C@@H](CCC(=O)O)C(=O)N[C@@H](Cc1c[nH]cn1)C(=O)N[C@H](Cc1ccccc1)C(=O)N[C@@H](CCCNC(=N)N)C(=O)N[C@@H](Cc1c[nH]c2ccccc12)C(=O)N[C@@H](CS)C(=O)N[C@@H](CCCNC(=N)N)C(=O)N1CCC[C@H]1C(=O)N[C@H](C(N)=O)C(C)C (some centres unmarked) [^19F-FP-RMSH-2]
- receptor binding affinity (MC1R [1]): within low nM range

Compound: Ac-d,Lys-ReCCMSH(Arg^11) (sidechain bridge or staple) [RMSH-1]
- MC1R binding affinity of unconjugated RMSH isomers (MC1R [2]): high MC1R binding affinity in nanomolar (nM) range

Compound: Ac-d,Lys-ReCCMSH(Arg^11) (sidechain bridge or staple) [RMSH-2]
- MC1R binding affinity of unconjugated RMSH isomers (MC1R [2]): high MC1R binding affinity in nanomolar (nM) range
